This is a sample that favours compounds with a hit; in the whole collection about 2.9% have one here.
PGC1a acetyl inh – modulators of PGC1a acetylation; 350,000 compounds, 0.17% hits; inhibition, % at 15.6 µM; U2OS PGC1a acetylation, AlphaScreen anti-acetyl-lysine; with virally co-expressed GCN5 acetyltransferase;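 active means every replicate shows inhibition of at least 40%; inconclusive means mean inhibition at least 40% but some replicate below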;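 further: 0% = neutral control wells and 100% = positive control wells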
SIRT5 inh – sirtuin-5 (human) deacylase inhibition | Q9NXA8 | Purified SirT5, succinyl-peptide AMC, trypsin-coupled fluorescence | inhibition, % at 15 µM | 330,000 compounds, 1.1% hits; in the data active means inhibition above about 15%; inconclusive means no clear call, values can overlap the other calls
Target sequence (Q9NXA8 whole entry, looked up): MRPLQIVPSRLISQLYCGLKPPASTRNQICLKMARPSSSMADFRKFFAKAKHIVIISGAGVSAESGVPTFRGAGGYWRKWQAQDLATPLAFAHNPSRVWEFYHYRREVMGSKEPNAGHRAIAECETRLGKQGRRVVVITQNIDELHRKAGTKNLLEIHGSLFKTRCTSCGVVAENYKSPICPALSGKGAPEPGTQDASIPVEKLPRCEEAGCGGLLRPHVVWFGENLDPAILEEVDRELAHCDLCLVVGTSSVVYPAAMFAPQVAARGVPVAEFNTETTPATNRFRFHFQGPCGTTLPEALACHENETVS
DENV2 CPE rescue – DENV2-induced cell death inhibition | DENV2-infected cells, cytopathic effect rescue, plate reader | CPE inhibition, % at 9.99 µM | 350,000 compounds, 1.7% hits | AID 651640; in the data active means CPE inhibition above about 20%, passing the limit was not always enough; inconclusive means no clear call, values can overlap the other calls; tested in BHK-21 cells;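 further: 0% = median of neutral control wells and 100% = median of positive control wells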
S100A4 inh HTS – S100A4-myosin IIA interaction inhibition; S100A4/TAMRA-MyoIIA peptide fluorescence polarization; inhibition, % at 10.7 µM; 360,000 compounds, 0.14% hits; AID 652163;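 active means mean inhibition of at least 70% across replicates, with every replicate also reaching that level; inconclusive means mean inhibition reaches 70% but some replicates fall short; inactive means mean inhibition below 70%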
Target sequence (P26447 whole entry, looked up): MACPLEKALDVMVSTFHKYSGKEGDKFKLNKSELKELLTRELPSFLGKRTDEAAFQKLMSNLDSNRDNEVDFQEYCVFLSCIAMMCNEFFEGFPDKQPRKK
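incubation = readout 5 min after mixing, signal stable up to 60 min | system = S100A4 monomer protein | buffer or medium = HEPES pH 7.2 with CaCl2, KCl, NaCl, DTT, Triton | benchmarks = neutral control DMSO, positive control TFP | also added = fluorescent myosin IIA peptide, 5 nM | compound dosing = one concentration per compound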
Statin myotox sup – suppression of simvastatin myotoxicity | C2C12 myotubes + simvastatin, ATP luminescence, 48 h; scaled: DMSO 0, geranylgeraniol control 100 | AID 602340 | 330,000 compounds, 0.78% hits | rescue of ATP level, % at 7.49 µM;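 active means mean ATP rescue above about 67%, or every replicate alone reaching that limit, limit read from the data, passing the limit was not always enough; inconclusive means no clear call, values can overlap the other calls; inactive means mean under the limit and some replicate under it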;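 further: myotubes were challenged with 10 µM simvastatin during compound exposure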
The depositor's hits bear a star; ? = inconclusive; nt = not tested or not shown; ! = not active in a repeat.

SMILES	PGC1a acetyl inh	SIRT5 inh	DENV2 CPE rescue	S100A4 inh HTS	Statin myotox sup
C[C@H]1CN([C@@H](C)CO)C(=O)c2cc(NC(=O)C3CCCCC3)ccc2O[C@H]1CN(C)Cc1ccc(-c2ccccc2)cc1	7	40*!	-3	8	-3
Cc1cc(OCC(O)CNC(C)(C)C)ccc1Cl (centres undefined)	-2	21*	-5	-2	nt
CC(=O)N1[C@@H](CO)[C@@H](c2ccc(C3=CCCC3)cc2)C12CN(C(=O)NC(C)C)C2	3	-1	41*	-10	nt
C[C@@H]1CCCCO[C@H](CN(C)Cc2ccc(C(F)(F)F)cc2)[C@H](C)CN([C@@H](C)CO)C(=O)c2cc(NS(=O)(=O)c3ccc(F)cc3)ccc2O1	-10	0	7	11	nt
CO[C@H]1CN(C)C(=O)c2cc(NS(=O)(=O)CC(F)(F)F)ccc2OC[C@@H](C)N(Cc2cccnc2)C[C@H]1C	6	nt	15	-3	0
C[C@@H]1CCCCO[C@@H](CN(C)C(=O)C2CCCCC2)[C@@H](C)CN([C@H](C)CO)C(=O)c2cc(NS(=O)(=O)c3ccc(F)cc3)ccc2O1	14	1	nt	3	nt
CCNC(=O)C1(C)CCN(Cc2noc(-c3c(C)noc3C)n2)C1 (centres undefined)	0	-3	45*	2	-13
COc1ccc(NC(=O)C2CCC(CNS(=O)(=O)c3cccs3)CC2)cc1OC (centres undefined)	nt	-2	31*	-35	nt
O=C(CN1CCOCC1)NCC[C@H]1CC[C@H](NC(=O)Nc2ccc(C(F)(F)F)cc2)[C@@H](CO)O1	4	nt	-4	-4	-2
C[C@H](O)C#Cc1cnc2c(c1)C(=O)N([C@H](C)CO)C[C@@H](C)[C@@H](CN(C)C(=O)CN1CCOCC1)O2	2	-5	?	-1	-68
COc1ccccc1-c1cnc2c(c1)C(=O)N([C@@H](C)CO)C[C@H](C)[C@@H](CN(C)Cc1ccncc1)O2	-3	-2	3	1	0
CC(=O)N1Cc2cc(C(=O)NCC(F)(F)F)nc(-c3cccc(-c4cncnc4)c3)c2[C@@H]1CCO	6	-3	21*	-4	nt
CO[C@@H]1CN(C)C(=O)c2cc(NC(=O)C3CCOCC3)ccc2OC[C@@H](C)N(C)C[C@@H]1C	nt	-2	36*	-5	8
CCCc1nnc(SCC(=O)Nc2ccc3c(c2)OCCO3)n1CCOC	nt	-4	1	4	1
O=C(C1CCOCC1)N1C[C@@H]2[C@H](c3ccccc31)[C@H](CO)N2C(=O)c1ccccc1	6	4	89*	1	10
O=C(NCCCN1CCN(c2ccccc2F)CC1)C1CC(=O)N(C2CCCC2)C1 (centres undefined)	2	nt	5	-3	125*
CCOC(=O)N1CCC(NS(=O)(=O)c2ccc(C#N)cc2)CC1	5	nt	47*	4	nt
CCCNC(=O)N1[C@H](CNC(C)=O)[C@@H](c2ccccc2)[C@@H]1CO	4	nt	30*	nt	-10
COc1cccc(NC(=O)N2[C@@H]3CNC[C@H]2C3c2ccc(-c3ccccc3)cc2)c1 (some centres undefined)	15	-6	99*!	-20	nt
C/C=C/c1ccc([C@@H]2[C@H](CO)N[C@H]2CNS(=O)(=O)c2ccccc2)cc1	1	12	-9	-9	-59
C[C@@H]1CN([C@@H](C)CO)S(=O)(=O)c2ccc(C#Cc3ccc(F)cc3)cc2O[C@@H]1CN(C)S(=O)(=O)c1ccc(F)cc1	13	26*	2	55	11
O=C(C[C@H]1CC[C@H](NS(=O)(=O)c2ccccc2)[C@H](CO)O1)N1CCC(Cc2ccccc2)CC1	nt	-1	6	10	nt
O=C(Cc1ccc(NC(=O)C2CCCN(C(=O)C3CCCCC3)C2)cc1)Nc1cccc(C(=O)N2CCCC2)c1 (centres undefined)	2	-4	15	2	13
C[C@@H]1CN([C@@H](C)CO)C(=O)c2cccc(NC(=O)C3CCCCC3)c2O[C@@H]1CN(C)C(=O)NC1CCCCC1	16	3	33*!	4	-3
O=C(Nc1ccccc1F)N1CC(=O)N2[C@@H](CO)[C@@H](c3ccc(-c4cccnc4)cc3)[C@@H]2C1	10	1	?	-2	nt
SMILES	PGC1a acetyl inh	SIRT5 inh	DENV2 CPE rescue	S100A4 inh HTS	Statin myotox sup
COc1ccc2c(c1OC)C(=O)OC2	-7	7	?	-1	5
COc1cc(C)c(S(=O)(=O)n2ccc(C)n2)cc1C	-4	nt	nt	nt	113*
COCCn1nnnc1C(c1cc2cc(C)ccc2[nH]c1=O)N1CCN(C2CCCCC2)CC1 (centres undefined)	3	3	30*	-2	-1
CO[C@@H]1CN(C)C(=O)c2cc(NS(=O)(=O)c3ccccc3)ccc2OC[C@@H](C)NC[C@@H]1C	1	nt	29*	-28	-2
COc1ccc(S(=O)(=O)N[C@H]2C=C[C@@H](CC(=O)NCc3ccccc3F)O[C@H]2CO)cc1	-15	4	1	0	-1
O=C1c2oc3ccc(F)cc3c(=O)c2C(c2cccc(O)c2)N1CCCN1CCOCC1 (centres undefined)	nt	nt	-1	-1	2
COc1ccccc1CN(C)C[C@H]1OCc2ccccc2-c2c(n(C)c3ccccc23)C(=O)N([C@H](C)CO)C[C@H]1C	-12	2	27*	28	nt
CCn1c(CSc2nc(C)cc(C)n2)nnc1SCC(=O)Nc1nc(-c2ccccc2)cs1	3	nt	nt	nt	117*
O=c1cc(CCc2ccccc2)[nH]c(=O)[nH]1	nt	3	3	3	nt
CCCCC[C@@H](/C=C/C1C(=O)C=C[C@H]1C/C=C\CCCC(=O)OC)OC(C)=O (some centres undefined)	-12	3	25*	-7	7
C[C@H](CO)N1C[C@H](C)[C@@H](CN(C)C(=O)Nc2ccccc2)Oc2ccc(NC(=O)Cc3cn(C)c4ccccc34)cc2CC1=O	12	12	12	6	-27
COc1ccc(C(=O)c2[nH]c(N)c(C(=O)NCCc3c[nH]c4ccccc34)c2-c2ccccc2C(F)(F)F)cc1	nt	nt	-5	-1	nt
CC1(C(=O)NS(C)(=O)=O)CCN1C(=O)C/C=C/c1ccccc1 (centres undefined)	nt	0	61*	5	5
COc1cccc2c1-c1c(O)cccc1C2=O	nt	-3	1	-7	2
CN1c2ccc(-c3ccccc3)cc2[C@H]2[C@H](CCN2S(=O)(=O)c2ccccc2F)[C@H]1CO	-25	5	-10	-8	-4
O=C(c1cccc(F)c1)N1C[C@H]2[C@@H](c3ccccc31)[C@@H](CO)N2C(=O)C1CC1	-9	-3	-11	-2	-6
C[C@H](NC(=O)C[C@H]1CC[C@H]2[C@@H](COC[C@@H](O)CN2C(=O)Nc2ccccc2)O1)c1ccccc1	-3	2	-14	4	-7
CCCN(CC(=O)Nc1ccccc1C)C(=O)C1CCN(S(=O)(=O)c2ccc(C)c(C)c2)CC1	-6	2	27*	-3	1
C[C@@H]1CCCCO[C@H](CN(C)C(=O)Nc2cccc3ccccc23)[C@@H](C)CN([C@H](C)CO)C(=O)c2cc(N(C)C)ccc2O1	-4	27*!	-9	-6	2
